Measurements: ChEMBL document CHEMBL5344404, “Design and optimization of oestrogen receptor PROTACs based on 4-hydroxytamoxifen” (Eur J Med Chem, 2022)
Each block holds one compound with its values, some of them ahead of it. The source made the active and inactive calls. The calls are words filed in the database; no cut-off is given here.

Key:
[1] = target: T1, von Hippel-Lindau disease tumor suppressor/Estrogen receptor (Homo sapiens, UniProt P03372+P40337); assay: PROTAC activity at VHL E3 ligase/ERalpha in human MCF7 cells assessed as reduction in ERalpha protein level at 10 nM incubated for 24 hrs by Western blot analysis; format: cell-based
Target sequence in this assay (P03372 whole entry, looked up): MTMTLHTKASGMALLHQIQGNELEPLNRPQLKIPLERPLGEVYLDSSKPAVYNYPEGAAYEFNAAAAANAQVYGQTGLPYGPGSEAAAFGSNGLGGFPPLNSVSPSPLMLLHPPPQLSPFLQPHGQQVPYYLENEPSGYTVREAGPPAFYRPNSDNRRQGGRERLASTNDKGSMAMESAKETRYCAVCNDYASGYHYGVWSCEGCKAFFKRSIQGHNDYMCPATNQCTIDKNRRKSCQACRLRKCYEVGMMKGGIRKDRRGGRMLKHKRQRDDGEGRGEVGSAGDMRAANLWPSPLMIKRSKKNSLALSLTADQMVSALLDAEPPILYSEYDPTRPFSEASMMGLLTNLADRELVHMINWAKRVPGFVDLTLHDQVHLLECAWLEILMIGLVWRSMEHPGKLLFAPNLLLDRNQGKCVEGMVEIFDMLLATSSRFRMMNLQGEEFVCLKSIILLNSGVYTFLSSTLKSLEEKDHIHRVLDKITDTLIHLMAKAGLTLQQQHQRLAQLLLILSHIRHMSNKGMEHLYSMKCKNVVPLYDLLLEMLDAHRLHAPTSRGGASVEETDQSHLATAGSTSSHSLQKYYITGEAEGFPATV
Target sequence in this assay (P40337 whole entry, looked up): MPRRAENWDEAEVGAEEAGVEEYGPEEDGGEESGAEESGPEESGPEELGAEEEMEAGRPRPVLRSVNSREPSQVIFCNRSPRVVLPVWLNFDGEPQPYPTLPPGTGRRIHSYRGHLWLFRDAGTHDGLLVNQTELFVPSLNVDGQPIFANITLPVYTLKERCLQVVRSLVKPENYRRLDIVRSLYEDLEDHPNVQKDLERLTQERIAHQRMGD

[2] = target: T1, von Hippel-Lindau disease tumor suppressor/Estrogen receptor; assay: PROTAC activity at VHL E3 ligase/ERalpha in human MCF7 cells assessed as reduction in ERalpha protein level at 2500 nM pretreated with MLN4924 at 1 uM for 30 mins followed by compound addition and measured after 6 hrs by Western blot analysis; format: cell-based
Target sequence in this assay (P03372 whole entry, looked up): as the sequence (P03372 whole entry, looked up) above
Target sequence in this assay (P40337 whole entry, looked up): as the sequence (P40337 whole entry, looked up) above

[3] = target: T1, von Hippel-Lindau disease tumor suppressor/Estrogen receptor; assay: PROTAC activity at VHL E3 ligase/ERalpha in human MCF7 cells assessed as reduction in ERalpha protein level at 2500 nM pretreated with carfilzomib at 1 uM for 30 mins followed by compound addition and measured after 6 hrs by Western blot analysis; format: cell-based
Target sequence in this assay (P03372 whole entry, looked up): as the sequence (P03372 whole entry, looked up) above
Target sequence in this assay (P40337 whole entry, looked up): as the sequence (P40337 whole entry, looked up) above

[4] = target: T1, von Hippel-Lindau disease tumor suppressor/Estrogen receptor; assay: PROTAC activity at VHL E3 ligase/ERalpha in human T47D cells assessed as reduction in ERalpha protein level at 0.01 to 10 uM incubated for 24 hrs by Western blot analysis; format: cell-based; conditions: dose 0.01-10 µM
Target sequence in this assay (P03372 whole entry, looked up): as the sequence (P03372 whole entry, looked up) above
Target sequence in this assay (P40337 whole entry, looked up): as the sequence (P40337 whole entry, looked up) above

[5] = target: T1, von Hippel-Lindau disease tumor suppressor/Estrogen receptor; assay: PROTAC activity at VHL E3 ligase/ERalpha in human MCF7 cells assessed as reduction in ERalpha protein level incubated for 24 hrs by Western blot analysis; format: cell-based
How it was run: (§1)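 MCF-7 cells treated 24 h across a broad concentration range. ERα quantified on Western blots and normalized to GAPDH, then plotted against PROTAC concentration to give DC50 (concentration giving 50% protein degradation). Replicates: 2 biological for the CRBN series, triplicates for the VHL series.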
Target sequence in this assay (P03372 whole entry): as the sequence (P03372 whole entry, looked up) above
Target sequence in this assay (P40337 whole entry): as the sequence (P40337 whole entry, looked up) above

[6] = target: T2, Protein cereblon/Estrogen receptor (Homo sapiens, UniProt P03372+Q96SW2); assay: PROTAC activity at CRBN/ERalpha in human MCF7 cells assessed as reduction in ERalpha protein level at 1 to 5 uM incubated for 24 hrs by Western blot analysis; format: cell-based; conditions: dose 1-5 µM
How it was run: (§2)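 MCF-7 breast cancer cells exposed to the PROTAC over a concentration series for 24 h. ERα in cell lysates then assessed by immunoblotting.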
Target sequence in this assay (P03372 whole entry, looked up): as the sequence (P03372 whole entry, looked up) above
Target sequence in this assay (Q96SW2 whole entry, looked up): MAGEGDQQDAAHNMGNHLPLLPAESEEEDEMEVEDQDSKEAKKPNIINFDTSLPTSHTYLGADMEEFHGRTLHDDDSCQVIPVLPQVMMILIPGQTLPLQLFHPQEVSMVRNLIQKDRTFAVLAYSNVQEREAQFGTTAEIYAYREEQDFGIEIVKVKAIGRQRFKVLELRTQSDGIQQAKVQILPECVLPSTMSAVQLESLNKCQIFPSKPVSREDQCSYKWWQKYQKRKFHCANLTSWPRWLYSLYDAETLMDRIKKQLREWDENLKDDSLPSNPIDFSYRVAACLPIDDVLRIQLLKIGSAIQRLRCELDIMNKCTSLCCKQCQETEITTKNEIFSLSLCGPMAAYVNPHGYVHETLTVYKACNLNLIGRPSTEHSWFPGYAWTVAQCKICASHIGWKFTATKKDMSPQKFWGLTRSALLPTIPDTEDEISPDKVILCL

[7] = target: T1, von Hippel-Lindau disease tumor suppressor/Estrogen receptor; assay: PROTAC activity at VHL/ERalpha (unknown origin); format: protein assay
Target sequence in this assay (P03372 whole entry): as the sequence (P03372 whole entry, looked up) above
Target sequence in this assay (P40337 whole entry): as the sequence (P40337 whole entry, looked up) above

[8] = target: T2, Protein cereblon/Estrogen receptor; assay: PROTAC activity at CRBN/ERalpha in human MCF7 cells assessed as reduction in ERalpha protein level at 1 uM pretreated with MLN4924 at 1 uM for 1 hr followed by compound addition for 12 hrs by Western blot analysis; format: cell-based
How it was run: (§3)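 Rescue assay in MCF-7 cells. Cells pre-treated 1 h with bortezomib 1 µM or MLN4924 1 µM, then given the PROTAC at 1 µM for 12 h. ERα read by immunoblot.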
Target sequence in this assay (P03372 whole entry, looked up): as the sequence (P03372 whole entry, looked up) above
Target sequence in this assay (Q96SW2 whole entry, looked up): as the sequence (Q96SW2 whole entry, looked up) above

[9] = target: T2, Protein cereblon/Estrogen receptor; assay: PROTAC activity at CRBN/ERalpha in human MCF7 cells assessed as reduction in ERalpha protein level at 1 uM pretreated with bortezomib at 1 uM for 1 hr followed by compound addition for 12 hrs by Western blot analysis; format: cell-based; how it was run: as §3
Target sequence in this assay (P03372 whole entry, looked up): as the sequence (P03372 whole entry, looked up) above
Target sequence in this assay (Q96SW2 whole entry, looked up): as the sequence (Q96SW2 whole entry, looked up) above

[10] = target: T2, Protein cereblon/Estrogen receptor; assay: PROTAC activity at CRBN/ERalpha in human MCF7 cells assessed as reduction in ERalpha protein level at 1 uM measured after 1 to 12 hrs by Western blot analysis; format: cell-based; conditions: time 1-12 hrs
How it was run: (§4)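 MCF-7 cells given the PROTAC at 1 µM for periods of 1–48 h, with DMSO controls held 48 h. Cell lysates immunoblotted for ERα.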
Target sequence in this assay (P03372 whole entry, looked up): as the sequence (P03372 whole entry, looked up) above
Target sequence in this assay (Q96SW2 whole entry, looked up): as the sequence (Q96SW2 whole entry, looked up) above

[11] = target: T2, Protein cereblon/Estrogen receptor; assay: PROTAC activity at CRBN/ERalpha in human MCF7 cells assessed as reduction in ERalpha protein level incubated for 24 hrs by Western blot analysis; format: cell-based; how it was run: as §1
Target sequence in this assay (P03372 whole entry): as the sequence (P03372 whole entry, looked up) above
Target sequence in this assay (Q96SW2 whole entry): as the sequence (Q96SW2 whole entry, looked up) above

[12] = target: Estrogen receptor/E3 ubiquitin-protein ligase XIAP (Homo sapiens, UniProt P03372+P98170); assay: PROTAC activity at XIAP/ERalpha (unknown origin); format: protein assay
[13] = target: T2, Protein cereblon/Estrogen receptor; assay: PROTAC activity at CRBN/ERalpha in human MCF7 cells assessed as reduction in ERalpha protein level at 5 to 10 uM measured after 24 hrs by Western blot analysis; format: cell-based; conditions: dose 5-10 µM; how it was run: as §2
Target sequence in this assay (P03372 whole entry, looked up): as the sequence (P03372 whole entry, looked up) above
Target sequence in this assay (Q96SW2 whole entry, looked up): as the sequence (Q96SW2 whole entry, looked up) above

[14] = target: T2, Protein cereblon/Estrogen receptor; assay: PROTAC activity at CRBN/ERalpha in human MCF7 cells assessed as reduction in ERalpha protein level at 1 uM measured after 24 hrs by Western blot analysis; format: cell-based; how it was run: as §4
Target sequence in this assay (P03372 whole entry, looked up): as the sequence (P03372 whole entry, looked up) above
Target sequence in this assay (Q96SW2 whole entry, looked up): as the sequence (Q96SW2 whole entry, looked up) above

[15] = target: T1, von Hippel-Lindau disease tumor suppressor/Estrogen receptor; assay: PROTAC activity at VHL E3 ligase/ERalpha in human MCF7 cells assessed as reduction in ERalpha protein level at 0.01 to 10 uM incubated for 24 hrs by Western blot analysis; format: cell-based; conditions: dose 0.01-10 µM
How it was run: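 MCF-7 cells incubated with the PROTAC at several concentrations for 24 h. Lysates analysed by immunoblotting for ERα.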
Target sequence in this assay (P03372 whole entry, looked up): as the sequence (P03372 whole entry, looked up) above
Target sequence in this assay (P40337 whole entry, looked up): as the sequence (P40337 whole entry, looked up) above

Sequence of Estrogen receptor/E3 ubiquitin-protein ligase XIAP (P03372 whole entry): as the sequence (P03372 whole entry, looked up) above
Sequence of Estrogen receptor/E3 ubiquitin-protein ligase XIAP (P98170 whole entry): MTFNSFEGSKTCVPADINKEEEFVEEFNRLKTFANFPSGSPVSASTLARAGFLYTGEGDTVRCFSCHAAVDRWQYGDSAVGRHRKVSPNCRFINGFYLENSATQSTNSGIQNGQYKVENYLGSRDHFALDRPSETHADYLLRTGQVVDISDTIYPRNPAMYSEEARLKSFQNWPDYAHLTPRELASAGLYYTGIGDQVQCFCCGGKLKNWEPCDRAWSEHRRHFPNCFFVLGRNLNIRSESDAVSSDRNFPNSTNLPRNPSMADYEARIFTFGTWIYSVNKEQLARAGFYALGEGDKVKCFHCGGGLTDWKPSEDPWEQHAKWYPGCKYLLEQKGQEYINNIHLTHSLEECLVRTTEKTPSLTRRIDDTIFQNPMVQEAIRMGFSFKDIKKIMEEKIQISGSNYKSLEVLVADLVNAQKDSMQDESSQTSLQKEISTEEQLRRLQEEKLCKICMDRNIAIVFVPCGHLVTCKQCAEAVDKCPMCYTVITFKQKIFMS

Activity [1]: Active | Activity [2]: inactive | Activity [3]: inactive | Activity [4]: Active | EC50 [5]: 4.5 nM
SMILES: CC/C(=C(\c1ccc(O)cc1)c1ccc(OCCN(C)C(=O)CCc2cn(CCCC(=O)N[C@H](C(=O)N3C[C@H](O)C[C@H]3C(=O)N[C@@H](C)c3ccc(-c4scnc4C)cc3)C(C)(C)C)nn2)cc1)c1ccccc1

Activity [6]: Active
SMILES: CC/C(=C(\c1ccc(O)cc1)c1ccc(OCCN(C)C(=O)CCc2cn(CCOCCNc3cccc4c3C(=O)N(C3CCC(=O)NC3=O)C4=O)nn2)cc1)c1ccccc1 (configuration not stated)

Activity [1]: Active | Activity [2]: inactive | Activity [3]: inactive | Activity [4]: Active | EC50 [5]: 5.3 nM
SMILES: CC/C(=C(\c1ccc(O)cc1)c1ccc(OCCN(C)C(=O)CCc2cn(CCCCCC(=O)N[C@H](C(=O)N3C[C@H](O)C[C@H]3C(=O)N[C@@H](C)c3ccc(-c4scnc4C)cc3)C(C)(C)C)nn2)cc1)c1ccccc1

Activity [15]: inactive
SMILES: CC/C(=C(\c1ccc(O)cc1)c1ccc(OCCN(C)C(=O)CCc2cn(CCCC(=O)N[C@H](C(=O)N3C[C@@H](O)C[C@H]3C(=O)N[C@@H](C)c3ccc(-c4scnc4C)cc3)C(C)(C)C)nn2)cc1)c1ccccc1

The remaining lines, values behind:

SMILES: CC[C@H](C)[C@H](NC(=O)[C@H](Cc1ccc(O)cc1)NC(=O)[C@@H]1CC(O)CN1C(=O)[C@H](C)NC(=O)[C@H](CC(C)C)NC(=O)CCCCCCC(=O)NCC(=O)OC1CC[C@H]2[C@@H]3CCc4cc(O)ccc4[C@H]3CC[C@]12C)C(=O)O (some centres not stated)
EC50 [7]: 16000 nM

SMILES: CC/C(=C(\c1ccc(O)cc1)c1ccc(OCCN(C)C(=O)CCc2cn(CCOCCOCCOCCNc3cccc4c3C(=O)N(C3CCC(=O)NC3=O)C4=O)nn2)cc1)c1ccccc1 (configuration not stated)
Activity [8]: inactive | Activity [6]: Active | Activity [9]: inactive | Activity [10]: inactive | EC50 [11]: 11.9 nM

SMILES: CNCC(=O)N[C@H](C(=O)N1Cc2cc(OCCOCCOCCOCCOc3ccc(Oc4c(-c5ccc(O)cc5)sc5cc(O)ccc45)cc3)ccc2C[C@H]1C(=O)N[C@@H]1CCCc2ccccc21)C(C)(C)C
EC50 [12]: < 1000 nM

SMILES: CC/C(=C(\c1ccc(O)cc1)c1ccc(OCCN(C)C(=O)CCc2cn(CCOCCOCCOCCNc3cccc4c3C(=O)N(C3CCC(=O)N(C)C3=O)C4=O)nn2)cc1)c1ccccc1 (configuration not stated)
Activity [13]: Active | Activity [14]: inactive

SMILES: CC/C(=C(\c1ccc(O)cc1)c1ccc(OCCN(C)C(=O)COCCOCCOCCOc2cccc(C(=O)c3csc([C@@H]4CCCN4C(=O)[C@@H](NC(=O)[C@H](C)NC)C4CCCCC4)n3)c2)cc1)c1ccccc1
EC50 [12]: 10 nM
